Compound activity from PubChem BioAssay.
Only some compounds are listed: those with a hit (about 3.7% of all), similar ones and a draw of the others.
EP2 modulator: modulates human prostaglandin E2 receptor EP2 signaling. P43116. EP2-expressing cells, cAMP HTRF FRET, PGE2 co-stimulation. induction, % at 25 µM. 260,000 tested, 0.83% active. AID 940;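 active = compounds whose cAMP rise, as percent of the full-agonist control response, exceeds 60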;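 also: rat C6 glioma line stably carrying human EP2 under a CMV promoter; the protocol text gives 20 µM as final concentration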
OX1R antag-1: human HCRTR1 antagonism; O43613; CHO/OX1R cells, Fluo-8 calcium fluorescence, orexin A; inhibition, % at 5 µM; 330,000 tested, 0.43% active; AID 434989;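 active = inhibition above its plate's threshold, mean inhibition of all tested compounds on the plate plus 3 SD, cut at about 37% in these data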
Target sequence (O43613 whole entry, looked up): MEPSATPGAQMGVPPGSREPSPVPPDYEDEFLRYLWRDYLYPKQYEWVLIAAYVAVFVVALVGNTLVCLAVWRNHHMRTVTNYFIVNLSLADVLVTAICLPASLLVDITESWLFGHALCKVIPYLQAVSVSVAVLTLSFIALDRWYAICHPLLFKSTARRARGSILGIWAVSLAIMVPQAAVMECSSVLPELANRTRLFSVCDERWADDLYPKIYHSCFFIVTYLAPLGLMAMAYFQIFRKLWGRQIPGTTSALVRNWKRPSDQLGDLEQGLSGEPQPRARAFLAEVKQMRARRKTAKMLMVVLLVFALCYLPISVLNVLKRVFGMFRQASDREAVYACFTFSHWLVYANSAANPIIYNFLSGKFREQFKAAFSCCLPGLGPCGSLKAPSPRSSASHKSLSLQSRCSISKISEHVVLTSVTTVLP
EP2 antag: inhibitors of human EP2 prostaglandin E2 receptor; inhibition, % at 25 µM; 260,000 tested, 0.52% active; C6 glioma cells expressing human EP2, cAMP TR-FRET; cells stimulated with saturating PGE2;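 active = percent inhibition above 40 after rounding to a whole number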;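 also: rat C6 glioma host cells with rolipram phosphodiesterase inhibitor present; the protocol text gives 20 µM as final concentration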
OX1R antag-2: OX1R (human) antagonism | 330,000 tested, 1.8% active | AID 485270 | inhibition, % at 6.6 µM | O43613 | OX1R-expressing cells, FRET antagonist read-out; in the data active = inhibition mostly above about 38%, no sharp cut-off; inactive = mostly below about 40%
GPR7 antagonist: antagonists of human GPR7 (neuropeptides B/W receptor 1) | P48145 | inhibition, % at 4.4 µM | GPR7-expressing cells, fluorescence antagonist assay | 290,000 tested, 1.1% active; in the data active = inhibition above about 16%, passing the limit was not always enough;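 also: cells stimulated with the agonist NPW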
CHO parental Ca: signal in parental CHO cells, OX1R antagonist counter-screen; AID 463079; inhibition, % at 5.6 µM; parental CHO-K1, ATP-induced calcium, Fluo-8 fluorescence; 330,000 tested, 0.63% active;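 active = inhibition above that plate's mean sample inhibition plus 3 SD, cut at about 26% in these data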
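Test system: untransfected parental CHO cell line. Compound: one dose, 5.6 µM nominal. Detection: intracellular calcium via Fluo-8 no-wash fluorescent dye. Measure: % inhibition. Benchmarks: ATP-challenged DMSO wells low, unchallenged DMSO wells high.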
Numbers stand for hits; - = inactive; . = no result shown.

SMILES	EP2 modulator	OX1R antag-1	EP2 antag	OX1R antag-2	GPR7 antagonist	CHO parental Ca
Cc1ccc2[nH]c3c(NCc4ccco4)ncnc3c2c1	-	-	-	50	-	-
Cc1noc(/C=C/c2ccccn2)c1[N+](=O)[O-]	.	-	.	63	-	-
COc1ccc(S(=O)(=O)N2CCN(c3c(C)cccc3C)CC2)cc1OC	-	-	-	-	-	45
O=C(CCCn1c(=O)c2sccc2n(CC(=O)OCc2ccccc2)c1=O)NCc1ccco1	-	-	-	-	-	-
COc1ccc(/C=N/Nc2nncn2N)cc1Br	.	-	.	65	-	-
O=C(NCc1ccco1)c1csc2c1CCCCC2	-	-	-	-	-	-
COc1ccc(NC(=S)N2CCC(NC(=O)c3cccc(C)c3)CC2)cc1	-	-	-	-	-	-
CCOc1ccc(-n2c(SCc3nc(-c4cccs4)no3)nnc2-c2ccncc2)cc1	-	-	-	-	17.9	-
C=CCn1c(=O)[nH]c2nc3cc(N=CN(C)C)c(C)cc3nc2c1=O	-	-	-	73.2	-	-
Cn1cc([N+](=O)[O-])c(C(=O)Nc2ccc(Br)cn2)n1	-	-	-	50.1	-	-
COc1ccc(-c2noc(-c3ccccc3C(=O)Nc3cccnc3)n2)cc1OC	-	-	-	-	-	-
CCOc1ccc(-c2nc3n(c(=O)c2C#N)CCS3)cc1	-	-	-	-	-	-
C(=C\c1ccccc1)/CSc1nnc(-c2ccncc2)n1Cc1ccco1	-	-	-	-	-	-
CCc1nc(Nc2ccc3c(c2)OCCO3)c2oc3ccccc3c2n1	-	-	-	-	-	-
Clc1ccc2c(N/N=C/c3cccnc3)ccnc2c1	-	-	-	-	-	-
CCOC(=O)c1ccccc1NC(=O)COC(=O)CSC(C)C(=O)Nc1cc(C)on1 (centres undefined)	.	-	.	-	-	-
O=C(NCC1COc2ccccc2O1)c1cccc(S(=O)(=O)NCc2ccccc2)c1 (centres undefined)	.	-	.	51	.	-
CC(NC(=O)COc1ncnc2cc([N+](=O)[O-])ccc12)c1ccccc1 (centres undefined)	-	-	-	64	-	-
CC(NC(=O)c1cc2c(=O)n3ccccc3nc2n(CC2CCCO2)c1=N)c1ccccc1 (centres undefined)	.	-	.	37	-	-
CCOC(=O)c1cnc(SCC(=O)Nc2cc(OCC)ccc2OCC)nc1N	-	.	-	.	.	.
Cn1c(=O)n(CC(=O)O)c(=O)c2c1nc1n2CCS1	-	-	-	-	-	-
CCS(=O)(=O)CCSc1nc2ccccc2o1	-	-	-	-	-	-
O=C(Nc1c2ccccc2nc2ccccc12)C(Cl)(Cl)Cl	-	-	-	69	-	-
Cn1c(=O)n(C)c2cc(NC(=O)c3cccc([N+](=O)[O-])c3)c(Br)cc21	-	-	-	-	-	-
c1ccc2c(c1)[nH]c1nc3nncn3nc12	-	-	-	53.3	-	-
SMILES	EP2 modulator	OX1R antag-1	EP2 antag	OX1R antag-2	GPR7 antagonist	CHO parental Ca
COc1cccc(Nc2nc3ccccc3nc2NS(=O)(=O)c2cccs2)c1	-	-	-	42.5	-	-
CN(C)/C=C/c1oc2ccc(O)cc2c1[N+](=O)[O-]	-	-	-	52	-	-
O=C(Nn1c(C2CCCCC2)nc2ccccc2c1=O)c1ccc(Cl)c([N+](=O)[O-])c1	-	-	-	53	-	-
CC1CC(C)CN(C(=O)COC(=O)c2cncc(Br)c2)C1 (centres undefined)	.	-	.	-	.	-
CCOC(=O)/C(C#N)=C/c1c[nH]c2ccccc12	-	-	-	51	-	-
Cc1onc(-c2ccccc2Cl)c1C(=O)NCCn1c(C)cc2ccccc21	.	-	.	46	-	-
CCOC(=O)C1=C(C)N(C)C(=S)NC1c1cccc(Cl)c1Cl (centres undefined)	64	-	-	-	-	-
COc1ccc(-c2csc(NC(=O)C3CCN(c4ncnc5sc(C)c(C)c45)CC3)n2)cc1OC	.	45.3	.	76.1	.	74.7
CCC(C)C(=O)Nc1nnc(SCC(=O)N2C(C)CCCC2C)s1 (centres undefined)	.	-	.	-	-	-
c1ccc(CN2COc3c(ccc4c5c(ccc34)CN(Cc3ccccc3)CO5)C2)cc1	-	.	42	.	.	.
C=CCN(CC=C)S(=O)(=O)c1ccc(NC(=S)NC(=O)/C=C/c2ccc(C)cc2)cc1	-	-	-	-	-	36
CSCC(O)Cn1[nH]c(=O)c2cc(Cl)c(Cl)cc2c1=O (centres undefined)	-	-	-	-	-	-
Cn1c(N)c(S(=O)(=O)N2CCN(C(=O)c3ccco3)CC2)c(=O)n(C)c1=O	-	-	-	-	-	-
COc1ccc(S(=O)(=O)N2CCN(c3ccc(C)cc3C)CC2)cc1OC	-	-	-	-	-	36
O=C(NC(=S)Nc1ccccn1)c1ccco1	-	-	-	-	-	-
O=C(O)C1CCCN(S(=O)(=O)c2ccc(-c3ccc(=O)[nH]n3)s2)C1 (centres undefined)	.	-	.	-	-	-
CCn1nnnc1SCC(=O)Nc1ccc(F)cc1	.	-	.	-	-	-
c1cc(-c2cc3cc4c(cc3cn2)OCO4)cs1	.	-	.	70	.	-
O=C(COc1cccc2ccccc12)Nc1cc(Cl)ccc1C(=O)O	.	-	.	67.0	-	-
O=C(NCc1ccc(Cl)cc1)c1ccc(CSc2nc3ccncc3[nH]2)cc1	-	-	-	-	-	-
COc1ccc(CN(C)C2CCCCC2)cc1	-	-	-	-	-	-
COc1ccc(CN2CCN(Cc3c[nH]c4ccccc34)CC2CCO)c(F)c1 (centres undefined)	.	-	.	-	-	-
Cc1ccnc(N=Cc2c(O)ccc3oc4c(c23)CCCC4)c1	62	-	-	-	-	-
COc1ccc(NC(=O)/C=C/C(=O)O)c(OC)c1	74.6	-	-	-	-	-
COc1ccc(CNC(=O)c2cc(-c3ccncc3)nc3c(C)cc(C)cc23)cc1OC	-	-	-	48	-	-
Cc1cnc(=O)[nH]c1SCc1ccc([N+](=O)[O-])cc1	.	-	.	-	-	-
Cc1[nH]c2ccccc2c1/C=N/Nc1ccc([N+](=O)[O-])cc1	-	52.5	-	-	-	56.8
CC(C)(C)c1cc[n+](-c2[nH]c(=O)sc2/C=N/NC(=O)c2ccccc2[O-])cc1	.	-	.	56.5	-	-
COc1ccc(OC)c(-c2csc(NC(=O)Cn3[nH]c(=O)c4ccccc4c3=O)n2)c1	-	-	-	-	17	-
